One may read the AUC as concentration integrated over time. Higher therefore signals high exposure. As a reminder, the MIC is the lowest concentration found to suppress growth. A higher MIC goes with weaker potency. By ED50 is commonly meant the dose at which the effect has come halfway, by size or by number of responders.

In brackets after ≈: the same amount, converted by molar mass.

The subject of data set [1] is Mus musculus. Nature of the data set: Blood level after oral administration in mice (50 mg/kg) was determined (area under the concentration-time curve recorded at 0.5, 1, 2, and 4 hour after dosing). The settings on record: in vivo. On the set-up: dose 50 mg/kg, time < 4 hr, route oral. It is filed as ADME, organism-based. The method, boiled down:
(§1)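 Single oral dose of 50 mg/kg to mice. Blood taken from groups of six mice at 0.5, 1, 2 and 4 h after dosing. Serum levels measured by disk agar diffusion bioassay with Bacillus subtilis ATCC 6633 on Seed Agar, plates incubated 18 h at 37 °C, giving total activity in serum. AUC 0-4 h expressed as μg/mL […].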

Data set [2] deals with Bacillus cereus. Nature of the data set: Minimum inhibitory concentration (MIC) preventing growth of Bacillus cereus. In kind it is functional.
Data set [3] deals with Bacillus subtilis. Nature of the data set: Minimum inhibitory concentration (MIC) preventing growth of Bacillus subtilis. In kind it is functional.
For data set [4], the system named is Escherichia coli. Nature of the data set: Minimum inhibitory concentration (MIC)preventing growth of Escherichia coli. In kind it is functional.
The subject of data set [5] is Escherichia coli. Nature of the data set: Efficacy on systemic infections after oral administration in mice was determined against Escherichia coli HM-42. It is filed as functional. The method, boiled down: (§2)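 Mouse protection test using 4 groups of 10 mice. Mice were infected intraperitoneally with a bacterial suspension slightly above LD100. A single oral dose was given immediately after infection, with four doses, one per group, chosen from in vitro activity. Survival was scored after one week, and ED50 (total mg/kg protecting 50% of mice) was interpolated from group survival rates.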

The subject of data set [6] is Klebsiella pneumoniae. Nature of the data set: Minimum inhibitory concentration (MIC)preventing growth of Klebsiella pneumoniae. In kind it is functional.
Data set [7] has as its system Morganella morganii. Nature of the data set: Minimum inhibitory concentration (MIC) preventing growth of Morganella morganii. It is filed as functional.
For data set [8], the system named is Pseudomonas aeruginosa. Nature of the data set: Efficacy on systemic infections after oral administration in mice was determined against Pseudomonas aeruginosa HS-116. It is filed as functional. The method, boiled down:
as §2

The test system of data set [9] is Proteus vulgaris. Nature of the data set: Minimum inhibitory concentration (MIC) preventing growth of Proteus vulgaris. It is filed as functional.
In data set [10] the test system is Staphylococcus epidermidis. Nature of the data set: Minimum inhibitory concentration (MIC) preventing growth of Staphylococcus epidermidis. In kind it is functional.
Data set [11] relates to Staphylococcus aureus. Nature of the data set: Minimum inhibitory concentration (MIC) preventing growth of […]. It is filed as functional.
Data set [12] deals with Staphylococcus aureus. Nature of the data set: Efficacy on systemic infections after oral administration in mice was determined against […] HS-93. It is filed as functional. The method, boiled down:
as §2

The test system of data set [13] is Enterococcus faecalis. Nature of the data set: Minimum inhibitory concentration (MIC) preventing growth of Streptococcus faecalis ATCC 10541. It is filed as functional.
Data set [14] relates to Enterobacter cloacae. Nature of the data set: Minimum inhibitory concentration (MIC)preventing growth of Enterobacter cloacae. It is filed as functional.
Data set [15] relates to Pseudomonas aeruginosa. Nature of the data set: Minimum inhibitory concentration (MIC)preventing growth of Pseudomonas aeruginosa. In kind it is functional.
The subject of data set [16] is Mus musculus. Nature of the data set: Blood level after oral administration in mice (50 mg/kg) was determined by bioassay procedure and represent total activity present in the serum. In kind it is ADME, organism-based. Particulars: in vivo. In outline: as §1

In data set [1], `NC1CN(c2c(F)cc3c(=O)c(C(=O)O)cn(C4CC4)c3c2F)C1` yielded an exposure (AUC) of 23000 ng·h/mL. The minimal inhibitory concentration (MIC) in data set [2] stood at 0.12 µg/mL (≈ 0.358 µM); in [3], 0.03 µg/mL (≈ 0.0895 µM); in [4], 0.03 µg/mL (≈ 0.0895 µM); in data set [6] it was 0.03 µg/mL (≈ 0.0895 µM); in [7], 0.03 µg/mL (≈ 0.0895 µM); in data set [9], 0.12 µg/mL (≈ 0.358 µM). Further, the minimal inhibitory concentration (MIC) in data set [10] amounted to 0.12 µg/mL (≈ 0.358 µM); in data set [11], 0.12 µg/mL (≈ 0.358 µM); in data set [13] it was 0.25 µg/mL (≈ 0.746 µM); in data set [14], 0.06 µg/mL (≈ 0.179 µM); in [15], 0.5 µg/mL (≈ 1.49 µM). The ED50 in [5] turned out to be 2.4 mg/kg; in data set [8] it was 141 mg/kg; in data set [12] it was 16.2 mg/kg.
As for `CCNCC1CN(c2c(F)cc3c(=O)c(C(=O)O)cn(C4CC4)c3c2F)C1`, the AUC in data set [16] was determined as 14100 ng·h/mL. The MIC was 0.5 µg/mL (≈ 1.32 µM) in data set [2]; 0.06 µg/mL (≈ 0.159 µM) in [3]; 0.25 µg/mL (≈ 0.662 µM) in data set [4]; 0.06 µg/mL (≈ 0.159 µM) in [6]; 0.25 µg/mL (≈ 0.662 µM) in data set [7]; 1 µg/mL (≈ 2.65 µM) in data set [9]. Also, the MIC was 0.25 µg/mL (≈ 0.662 µM) in data set [10]; 0.5 µg/mL (≈ 1.32 µM) in [11]; 0.5 µg/mL (≈ 1.32 µM) in data set [13]; 0.25 µg/mL (≈ 0.662 µM) in data set [14]; 4 µg/mL (≈ 10.6 µM) in data set [15].
Turning to `NC1CN(c2cc3c(cc2F)c(=O)c(C(=O)O)cn3C2CC2)C1`, the exposure (AUC) in data set [1] was 3000 ng·h/mL. In addition, the minimal inhibitory concentration (MIC) is 0.12 µg/mL (≈ 0.378 µM) in [2]; 0.03 µg/mL (≈ 0.0945 µM) in data set [3]; 0.03 µg/mL (≈ 0.0945 µM) in data set [4]; 0.03 µg/mL (≈ 0.0945 µM) in [6]; 0.03 µg/mL (≈ 0.0945 µM) in data set [7]; 0.12 µg/mL (≈ 0.378 µM) in data set [9]. Moreover, the MIC in data set [10] amounted to 0.12 µg/mL (≈ 0.378 µM); in data set [11], 0.25 µg/mL (≈ 0.788 µM); in data set [13], 0.5 µg/mL (≈ 1.58 µM); in data set [14] it was 0.03 µg/mL (≈ 0.0945 µM); in [15], 0.25 µg/mL (≈ 0.788 µM). Besides, the median effective dose (ED50) in [5] amounted to 3.6 mg/kg; in [8], 82.2 mg/kg; in [12] it was 44 mg/kg.
The compound `CNC1(C)CN(c2c(F)cc3c(=O)c(C(=O)O)cn(C4CC4)c3c2F)C1` had an exposure (AUC) in data set [1] of 15800 ng·h/mL. For the same compound, the minimum inhibitory concentration (MIC) in data set [2] is 0.5 µg/mL (≈ 1.38 µM); in [3], 0.12 µg/mL (≈ 0.33 µM); in data set [4] it was 0.12 µg/mL (≈ 0.33 µM); in data set [6] it was 0.12 µg/mL (≈ 0.33 µM); in data set [7], 0.12 µg/mL (≈ 0.33 µM); in data set [9] it was 1 µg/mL (≈ 2.75 µM). Moreover, the MIC in data set [10] came to 0.5 µg/mL (≈ 1.38 µM); in [11], 0.5 µg/mL (≈ 1.38 µM); in data set [13] it was 1 µg/mL (≈ 2.75 µM); in data set [14] it was 0.12 µg/mL (≈ 0.33 µM); in [15] it was 2 µg/mL (≈ 5.5 µM). Further, the results for the 50% effective dose (ED50) in data set [5], in [8] and in data set [12] were 1.4 mg/kg, 27.2 mg/kg and 15 mg/kg, respectively.
In turn, `CN(C)C1CN(c2cc3c(cc2F)c(=O)c(C(=O)O)cn3C2CC2)C1` showed an area under the curve (AUC) in [1] of 10600 ng·h/mL. For the same compound, the minimal inhibitory concentration (MIC) in data set [2] stood at 0.12 µg/mL (≈ 0.347 µM); in data set [3], 0.015 µg/mL (≈ 0.0434 µM); in data set [4], 0.06 µg/mL (≈ 0.174 µM); in [6], 0.015 µg/mL (≈ 0.0434 µM); in data set [7] it was 0.12 µg/mL (≈ 0.347 µM); in data set [9] it was 0.12 µg/mL (≈ 0.347 µM). The MIC in data set [10] amounted to 0.12 µg/mL (≈ 0.347 µM); in [11], 0.12 µg/mL (≈ 0.347 µM); in data set [13] it was 1 µg/mL (≈ 2.9 µM); in data set [14] it was 0.06 µg/mL (≈ 0.174 µM); in [15] it was 2 µg/mL (≈ 5.79 µM). Further, the 50% effective dose (ED50) is 1.3 mg/kg in [5], 44.5 mg/kg in [8] and 35.6 mg/kg in [12].
`CNC1CN(c2c(F)cc3c(=O)c(C(=O)O)cn(C4CC4)c3c2F)C1` gave an exposure (AUC) in data set [1] of 32700 ng·h/mL. In addition, the minimum inhibitory concentration (MIC) in [2] turned out to be 0.25 µg/mL (≈ 0.716 µM); in data set [3] it was 0.06 µg/mL (≈ 0.172 µM); in data set [4] it was 0.03 µg/mL (≈ 0.0859 µM); in data set [6], 0.03 µg/mL (≈ 0.0859 µM); in [7], 0.06 µg/mL (≈ 0.172 µM); in data set [9] it was 0.5 µg/mL (≈ 1.43 µM). The minimum inhibitory concentration (MIC) was determined as 0.12 µg/mL (≈ 0.344 µM) in [10]; 0.25 µg/mL (≈ 0.716 µM) in [11]; 1 µg/mL (≈ 2.86 µM) in data set [13]; 0.03 µg/mL (≈ 0.0859 µM) in [14]; 0.5 µg/mL (≈ 1.43 µM) in data set [15]. Besides, the figures for the ED50 in data set [5], in [8] and in data set [12] were 1.5 mg/kg, 28.5 mg/kg and 10.6 mg/kg, respectively.
In turn, `NCC1CN(c2c(F)cc3c(=O)c(C(=O)O)cn(C4CC4)c3c2F)C1` displayed an AUC in data set [1] of 1700 ng·h/mL. Moreover, the MIC turned out to be 0.12 µg/mL (≈ 0.344 µM) in [2]; 0.06 µg/mL (≈ 0.172 µM) in [3]; 0.25 µg/mL (≈ 0.716 µM) in [4]; 0.25 µg/mL (≈ 0.716 µM) in [6]; 0.25 µg/mL (≈ 0.716 µM) in data set [7]; 1 µg/mL (≈ 2.86 µM) in [9]. Further, the MIC in [10] was 0.12 µg/mL (≈ 0.344 µM); in [11], 0.12 µg/mL (≈ 0.344 µM); in data set [13], 0.12 µg/mL (≈ 0.344 µM); in data set [14], 0.25 µg/mL (≈ 0.716 µM); in data set [15], 2 µg/mL (≈ 5.73 µM).

(Values after ChEMBL document CHEMBL1126625, “7-Azetidinylquinolones as antibacterial agents. Synthesis and structure-activity relationships” (J Med Chem, 1993).)
